Reference: ChEMBL document CHEMBL4316619 (Bioorg Med Chem Lett, 2019)
Activity calls are given as the source filed them. The calls are words filed in the database; no cut-off is given here.

Columns and labels:
[1] = tested on: Influenza A virus; experiment: Antiviral activity against Influenza A virus A/PR/8/34 (H1N1) infected in MDCK cells assessed as fold reduction in virus titer at 10 uM measured after 48 hrs by hemagglutination assay relative to control; assay type: functional, A/Puerto Rico/8/1934(H1N1)
Summary of the method: (§1)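 MDCK cells were infected with A/PR/8/34 (H1N1) at MOI 0.1 and incubated with compound for 48 h. Supernatant virus was then quantified by hemagglutination assay and standard TCID50 analysis. The single-concentration screen used 10 μM and reports fold reduction in titer. Dose-response runs used triplicate cultures, with percent titer decrease back-calculated from TCID50.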

[2] = tested on: Influenza A virus; experiment: Antiviral activity against Influenza A virus A/PR/8/34 (H1N1) infected in MDCK cells assessed as reduction in virus titer measured after 48 hrs by hemagglutination assay; assay type: functional; details: A/Puerto Rico/8/1934(H1N1); summary of the method: as §1
[3] = tested on: MDCK; experiment: Cytotoxicity against MDCK cells assessed as reduction in cell viability up to 100 uM measured after 48 hrs by CellTiter Glo assay; assay type: cell-based, Canis lupus familiaris; details: dog
Summary of the method: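 MDCK cells were incubated with compound under the conditions of the 48 h replication assay. Cytotoxicity was read with the CellTiter-Glo ATP viability assay. Follow-up viability testing used 5, 10, 50 and 100 μM.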

[4] = tested on: Influenza A virus H3N2; experiment: Antiviral activity against Influenza A virus (A/Brisbane/10/2007(H3N2)) infected in MDCK cells assessed as reduction in virus-induced cytopathic effect measured on day 5 by Celltiter-Glo luminescence assay; assay type: functional, organism-based; details: 120 h
Summary of the method: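 MDCK cells were infected with seasonal influenza A strains through NIAID resources and scored for protection from virus-induced cell death. Compounds were tested at four concentrations (0.8, 4, 20, 100 μM). EC50/EC90 (reduction of viral cell death) and CC50 (reduction of cell viability) were derived in μM, and SI50 = CC50/EC50.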

[5] = tested on: Influenza B virus; experiment: Antiviral activity against Influenza B virus (B/Brisbane/60/2008) infected in MDCK cells assessed as reduction in virus-induced cytopathic effect measured on day 5 by Celltiter-Glo luminescence assay; assay type: functional, organism-based
[6] = tested on: Saccharomyces cerevisiae; experiment: Effect on growth of Yeast 9526-6-2 harboring pYES at 50 uM measured up to 60 hrs; assay type: organism-based; details: in vivo
Summary of the method: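 Control yeast carrying empty pYES and NS1-expressing NS1-pYES strain grown with DMSO or compound at 50 μM. Growth measured as OD600 at 22, 42 and 60 h.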

[7] = target: Non-structural protein 1 (Influenza A virus (strain A/Puerto Rico/8/1934 H1N1)) (UniProt P03496); experiment: Inhibition of NS1 in Influenza A virus A/PR/8/34 (H1N1) infected in MDCK cells assessed as restoration of protein-induced reduction in IFN-beta mRNA expression at 20 uM measured after 6 hrs by RT-PCR analysis; assay type: cell-based; details: Influenza A virus (A/Puerto Rico/8/1934(H1N1))
Summary of the method: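 MDCK cells infected with A/PR/8/34 at MOI 2 and incubated 6 h with compound at 20 μM. Cells harvested; IFN-β and β-actin mRNA detected by RT-PCR. Poly(I:C) lane serves as positive control for IFN-β induction.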

[8] = tested on: Influenza A virus; experiment: Effect on NS1 protein expression in Influenza A virus A/PR/8/34 (H1N1) infected in MDCK cells at 20 uM by Western blot analysis; assay type: functional, organism-based; details: A/Puerto Rico/8/1934(H1N1)
Summary of the method: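 MDCK cells, uninfected or infected with A/PR/8/34, treated with DMSO or compound at 20 μM. NS1 protein detected by Western blot, with α-tubulin as loading control.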

[9] = Aqueous kinetic solubility of the compound; assay type: physicochemical; details: buffer
[10] = Stability of the compound in mouse liver microsomes assessed as parent compound remaining measured immediately; assay type: ADME, Microsome; details: read-out: Stability
Summary of the method: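 Mouse liver microsomes; percent parent compound remaining measured at 0, 15 and 30 min.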

[11] = Apparent permeability across basolateral to apical side in human Caco2 cells measured after 2 hrs; assay type: ADME, cell-based; details: caco-2, 2 h
Summary of the method: (§2)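 Permeability was measured across Caco-2 monolayers in both directions, apical to basolateral and basolateral to apical. […] Runs were done with and without 3% BSA, and mass recovery (%) was reported for each direction. Efflux ratio = Papp B→A / Papp A→B.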

[12] = Apparent permeability across basolateral to apical side in human Caco2 cells assessed as drug recovery; assay type: ADME, cell-based; details: caco-2; summary of the method: as §2
[13] = Cmax in C57BL/6 mouse plasma at 30 mg/kg, ip; assay type: ADME, organism-based; set-up: dose 30 mg/kg, route intraperitoneal; details: mouse, in vivo
Summary of the method: (§3)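 Male C57BL/6 mice received a single intraperitoneal dose of 30 mg/kg (N=3). Compound concentrations were followed over time in plasma, liver and lung. Tmax, Cmax, terminal t1/2, AUClast and AUCINF were derived from the mean concentration-time profiles.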

[14] = AUClast in C57BL/6 mouse plasma at 30 mg/kg, ip; assay type: ADME, organism-based; set-up: dose 30 mg/kg, route intraperitoneal, time 0 - last; summary of the method: as §3
[15] = Cmax in C57BL/6 mouse liver at 30 mg/kg, ip; assay type: ADME, organism-based; set-up: dose 30 mg/kg, route intraperitoneal; summary of the method: as §3
[16] = AUC (infinity) in C57BL/6 mouse lung at 30 mg/kg, ip; assay type: ADME, organism-based; set-up: dose 30 mg/kg, route intraperitoneal, time infinity; summary of the method: as §3
[17] = Drug level in C57BL/6 mouse plasma at 30 mg/kg, ip measured at 0.25 hrs; assay type: ADME, organism-based
Summary of the method: (§4)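 Male C57BL/6 mice, single intraperitoneal 30 mg/kg dose, N=3. Plasma, liver and lung concentrations followed over time to give concentration-time profiles, from which Tmax, Cmax, terminal t1/2, AUClast and AUCINF were derived.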

[18] = Drug level in C57BL/6 mouse plasma at 30 mg/kg, ip measured at 0.5 hrs; assay type: ADME, organism-based; summary of the method: as §4
[19] = Drug level in C57BL/6 mouse plasma at 30 mg/kg, ip measured at 3 hrs; assay type: ADME, organism-based; summary of the method: as §4
[20] = Drug level in C57BL/6 mouse plasma at 30 mg/kg, ip measured at 4 hrs; assay type: ADME, organism-based; summary of the method: as §4
[21] = Drug level in C57BL/6 mouse plasma at 30 mg/kg, ip measured at 8 hrs; assay type: ADME, organism-based; summary of the method: as §4
[22] = Drug level in C57BL/6 mouse liver at 30 mg/kg, ip measured at 0.083 hrs; assay type: ADME, organism-based; details: in vivo; summary of the method: as §3
[23] = Drug level in C57BL/6 mouse liver at 30 mg/kg, ip measured at 1 hrs; assay type: ADME, organism-based; details: in vivo; summary of the method: as §3
[24] = Drug level in C57BL/6 mouse liver at 30 mg/kg, ip measured at 4 hrs; assay type: ADME, organism-based; details: in vivo; summary of the method: as §3
[25] = Drug level in C57BL/6 mouse liver at 30 mg/kg, ip measured at 12 hrs; assay type: ADME, organism-based; details: in vivo; summary of the method: as §3
[26] = Drug level in C57BL/6 mouse lung at 30 mg/kg, ip measured at 2 hrs; assay type: ADME, organism-based; details: in vivo; summary of the method: as §3
[27] = Drug level in C57BL/6 mouse lung at 30 mg/kg, ip measured at 4 hrs; assay type: ADME, organism-based; details: in vivo; summary of the method: as §3
[28] = Drug level in C57BL/6 mouse lung at 30 mg/kg, ip measured at 24 hrs; assay type: ADME, organism-based; details: in vivo; summary of the method: as §3
[29] = Drug level in C57BL/6 mouse lung at 30 mg/kg, ip measured at 48 hrs; assay type: ADME, organism-based; details: in vivo; summary of the method: as §3
[30] = Toxicity in C57BL/6 mouse assessed as effect on lungs at 30 mg/kg, ip; assay type: organism-based; details: in vivo
[31] = Toxicity in C57BL/6 mouse assessed as adverse effect at 30 mg/kg, ip; assay type: organism-based; details: in vivo

Sequence of Non-structural protein 1 (Influenza A virus (strain A/Puerto Rico/8/1934 H1N1)) (P03496 whole entry): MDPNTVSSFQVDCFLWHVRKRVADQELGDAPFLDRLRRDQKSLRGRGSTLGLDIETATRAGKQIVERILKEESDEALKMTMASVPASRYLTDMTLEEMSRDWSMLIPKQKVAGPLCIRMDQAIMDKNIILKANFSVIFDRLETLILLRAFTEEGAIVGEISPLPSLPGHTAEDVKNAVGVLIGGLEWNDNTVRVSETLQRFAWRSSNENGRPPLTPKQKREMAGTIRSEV

COc1cc(-c2ccnc3c2c(C)nn3-c2ccc(C(F)(F)F)cc2)ccc1O
fold change (FC) [1]: 128
IC90 [2]: 0.155 µM
Activity [3]: Non-Toxic
EC50 [4]: 17 µM
EC90 [4]: > 50 µM
Activity [5]: inactive
Activity [6]: Non-Toxic
inhibition [7]: Active
Activity [8]: inactive
Kinetic_solubility [9]: 3.1 µM
remaining at 0 min [10]: 100%
Papp [11]: 0.23 ×10⁻⁶ cm/s
Drug recovery [12]: 9%
Cmax [13]: 2437 ng/mL
AUC(0-t) [14]: 7660 ng·h/mL
Cmax [15]: 49600 ng/mL
AUC(0-inf) [16]: 53900 ng·h/mL
concentration at 0.25 h [17]: 6100 nM
concentration at 0.5 h [18]: 5760 nM
concentration at 3 h [19]: 1730 nM
concentration at 4 h [20]: 1200 nM
concentration at 8 h [21]: 555 nM
Drug uptake [22]: 114014 nmol/kg
Drug uptake [23]: 44487 nmol/kg
Drug uptake [24]: 13997 nmol/kg
Drug uptake [25]: 1984 nmol/kg
Drug uptake [26]: 16568 nmol/kg
Drug uptake [27]: 11477 nmol/kg
Drug uptake [28]: 168 nmol/kg
Drug uptake [29]: 15 nmol/kg
Activity [30]: Non-Toxic
Activity [31]: Non-Toxic
